Where two headings read alike, the source gives them in different places.
What was measured:
METH self-administration [1] = settings: cited from earlier work
sigma-1 receptors = settings: ref Cao et al, 2016, cited from earlier work; for sigma-1/DAT binding ratio: ratio of binding affinities, Hiranita et al, 2017
[2] = system: cocaine self-administration; settings: cited from earlier work
[3] = system: cocaine-induced locomotion; settings: ref Zhang et al, 2017; cited from earlier work
locomotion [4] = experiment: Locomotion during saccharin self-administration; format: in vivo, rat; settings: rats (Supplemental Figure S3)
brain stimulation reward = settings: cited from earlier work
[5] = mouse, previously conducted; ref Supplemental Material; cited from earlier work
locomotion [6] = settings: cited from earlier work
[7] = system: saccharin self-administration; experiment: Saccharin self-administration; format: in vivo, rat; settings: rats (Supplemental Figure S3)
[8] = system: sucrose self-administration; settings: rats; ref Zhang et al, 2017; cited from earlier work
[9] = Phase I metabolic stability in rat liver microsomes; format: in vitro ADME
[10] = system: cocaine-induced reinstatement; settings: ref Zhang et al, 2017; cited from earlier work
METH self-administration [11] = experiment: Intravenous METH self-administration, short access; format: in vivo, rat; settings: for reduction of METH intake: ShA rats (Supplemental Figure S2)
Procedure, shortened: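 Rats (225-275 g at start, reverse light cycle, free food/water) trained on i.v. METH, 10-15 sessions, then 10 FR1 sessions of 1 h (ShA) or 6 h (LgA) access. Test compound i.p. (vehicle up to 100 mg/kg), 30 min or 1 h pretreatment, then FR1 session; Latin-square, within-subjects. Mean ± SEM; ANOVA or paired t-test vs vehicle, Holm-Sidak.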

[12] = Plasma and brain levels after single i.p. dose in rats; format: in vivo; settings: rat
Procedure, shortened: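 Rats given a single 10 mg/kg i.p. dose, freshly prepared in 10% DMSO and 10% Tween 80 diluted with sterile saline. At 30 and 120 min (n = 3 per time point), CO2 euthanasia. Heparinized cardiac-puncture blood was spun at once for plasma. Brain was dissected and flash-frozen at -80°C.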

[13] = target: dopamine transporter (DAT); settings: read-out: Ki, DAT affinity; ref Cao et al, 2016; Zhang et al, 2017; cited from earlier work
[14] = ref Cao et al, 2016; cited from earlier work
[15] = rats, ref Hiranita et al, 2014, 2017
[16] = 10 mg/kg i.p., 30 min post-administration
[17] = 10 mg/kg i.p., 2 h (120 min) post-administration
[18] = all doses tested i.p. (JJC8-088 3, 10, 30 mg/kg; JJC8-089 1, 3, 10, 30 mg/kg)
[19] = 10-30 mg/kg, ref Zhang et al (2017)
[20] = 100 mg/kg i.p., 1 h pretreatment, vs vehicle

Compound	sigma-1/DAT binding ratio (sigma-1 receptors)	locomotion (locomotion [4])	saccharin (sweetened water) self-administration [7]	half-life [9]	METH intake, LgA rats entire 6 h session (METH self-administration [11]; 30 mg/kg i.p., vs vehicle)	reduction of METH intake (METH self-administration [11])	brain level [12, 16]	brain level [12, 17]	Ki [13]	other results
NC(=O)C[S+]([O-])C(c1ccccc1)c1ccccc1 (racemic) [(±)-modafinil]										METH self-administration (METH self-administration [1]; 300 mg/kg, very high dose, ref Reichel and See (2012)): significantly decreased
CCCCN1[C@@H]2CC[C@H]1CC(OC(c1ccc(F)cc1)c1ccc(F)cc1)C2 (stereo partly drawn) [JHW 007, reference compound]	0.20-0.23									METH self-administration (METH self-administration [1]; [15]): effectively block; cocaine self-administration [2, 15]: effectively block
Fc1ccc(C(SCCNCCCc2ccccc2)c2ccc(F)cc2)cc1 [JJC8-016, N-[2-([bis(4-fluorophenyl)methyl]thio)ethyl]-3-phenylpropan-1-amine]		without causing significant locomotor effects	significantly reduced	9 min	significantly decreased	> 50%				cocaine-induced locomotion [3]: effectively inhibited; affinity for sigma-1 receptors (sigma-1 receptors): high affinities; intracranial self-stimulation (brain stimulation reward; ref Zhang et al, 2017): without affecting; brain penetration [5]: good brain penetration; locomotor activity (locomotion [6]; ref Zhang et al, 2017): without affecting; sucrose self-administration [8]: reduce; cocaine-induced reinstatement [10]: effectively inhibited; cocaine self-administration ([2]; ref Zhang et al, 2017): effectively inhibited; METH intake, LgA rats first hour (METH self-administration [11]; 30 mg/kg i.p., vs vehicle): significantly decreased; METH intake, ShA rats 1 h session (METH self-administration [11]; 30 mg/kg i.p., vs vehicle): significantly decreased; reduction of self-administration (METH self-administration [11]; LgA rats, 1 h time point (Supplemental Figure S2)): > 50%
[O-][S+](CCN1CCN(CC(O)Cc2ccccc2)CC1)C(c1ccc(F)cc1)c1ccc(F)cc1 (stereo not drawn) [JJC8-088, 1-[4-(2-[(bis[4-fluorophenyl]methyl)sulfinyl]ethyl)piperazin-1-yl]-3-phenylpropan-2-ol]	> 100	increased	increased	39 min			very little	nearly undetectable	2.53 nM	levels in both brain and plasma ([12]; 10 mg/kg i.p., 30 min and 2 h): low levels; Ki (sigma-1 receptors; read-out: Ki, sigma1 receptors): 336 nM; t1/2 in mouse liver microsomes [14]: 12.9 min; METH intake, LgA rats entire 6 h session (METH self-administration [11]; all doses tested i.p. (3, 10, 30 mg/kg)): did not affect; METH intake, LgA rats first hour (METH self-administration [11]; [18]): did not significantly change; METH intake, ShA rats 1 h session (METH self-administration [11]; [18]): did not significantly change
CC(O)CN1CCN(CCSC(c2ccc(F)cc2)c2ccc(F)cc2)CC1 (stereo not drawn) [JJC8-089, 1-[4-(2-[(bis[4-fluorophenyl]methyl)thio]ethyl)piperazin-1-yl]propan-2-ol]	0.24	without causing significant locomotor effects	significantly reduced	14 min	significantly decreased	> 50%	7.6 ± 0.3 nmol/g	3.6 ± 0.7 nmol/g	16.7 nM	Kp ([12]; brain/plasma, ip, 10 mg/kg): 8 to 9; affinity for sigma-1 receptors (sigma-1 receptors): high affinities; METH intake, LgA rats first hour (METH self-administration [11]; [18]): only observed a group effect; METH intake, ShA rats 1 h session (METH self-administration [11]; [18]): only observed a group effect
CC(O)CN1CCN(CC[S+]([O-])C(c2ccc(F)cc2)c2ccc(F)cc2)CC1 (stereo not drawn) [JJC8-091, 1-[4-(2-[(bis[4-fluorophenyl]methyl)sulfinyl]ethyl)piperazin-1-yl]propan-2-ol]		without causing significant locomotor effects	significantly reduced	126 min	significant reduction		0.45 ± 0.18 nmol/g	0.30 ± 0.015 nmol/g	289 nM	METH intake, LgA rats entire 6 h session (METH self-administration [11]; 10 mg/kg i.p., vs vehicle): significant reduction; METH intake, LgA rats entire 6 h session (METH self-administration [11]; 56 mg/kg i.p., vs vehicle): significant reduction; METH intake, LgA rats first hour (METH self-administration [11]; 56 mg/kg i.p., vs vehicle): decreased; METH intake, ShA rats 1 h session (METH self-administration [11]; 56 mg/kg i.p., vs vehicle): decreased
NC(=O)C[S@@+]([O-])C(c1ccccc1)c1ccccc1 [R-MOD, [R]-2-[(diphenylmethyl)sulfinyl]acetamide, reference compound]		did not alter	did not alter	55 min		> 50%				brain stimulation reward (brain stimulation reward; [19]): enhanced; locomotion (locomotion [6]; [19]): increased; METH intake, LgA rats first hour (METH self-administration [11]; [20]): significantly decreased; METH intake, ShA rats 1 h session (METH self-administration [11]; [20]): significantly decreased; METH intake, LgA rats entire 6 h session (METH self-administration [11]; 100 mg/kg i.p., vs vehicle (p = 0.058)): nonsignificant
